Article PMC6240402 (The Journal of allergy and clinical immunology, 2018)
“Also recorded” adds a separate entry of the source. Blank lines part the entries; values can stand above or below the molecule they belong to.

What was measured:
sputum eosinophils / AHR = settings: clinical trial; cited from earlier work
lung eosinophils = settings: subcutaneous 100 mg/kg, resuspended with Tween-80; cited from earlier work
CCR3 [1] = target: T1, CCR3 (Homo sapiens, UniProt P51677); assay: CCR3 surface expression/internalization in AML14.3D10-CCR3 cells; format: cell-based
T1 sequence (P51677 1-355): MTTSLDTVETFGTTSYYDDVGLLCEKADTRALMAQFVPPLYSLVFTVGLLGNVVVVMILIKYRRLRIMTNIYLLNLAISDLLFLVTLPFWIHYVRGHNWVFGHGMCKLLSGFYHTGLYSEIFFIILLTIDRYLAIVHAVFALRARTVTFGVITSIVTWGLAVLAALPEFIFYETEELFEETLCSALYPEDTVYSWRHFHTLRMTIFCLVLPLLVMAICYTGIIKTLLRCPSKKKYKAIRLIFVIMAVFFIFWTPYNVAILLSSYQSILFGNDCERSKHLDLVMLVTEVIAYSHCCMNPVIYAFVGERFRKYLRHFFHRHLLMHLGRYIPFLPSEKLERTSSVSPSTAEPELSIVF
Summary of the method: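 CCR3-transfected, eosinophil-differentiated AML14.3D10 cells were exposed for 30 min to vehicle, test peptide (0.01–10 μM) or comparator antagonists (1 μM), each with or without CCL11 (12 nM). Longer exposures ran 24–72 h at 1 μM, with daily medium/inhibitor renewal. Cells were blocked with 10% heat-inactivated human AB serum, stained with PE anti-CCR3 (5E8) or isotype, and analysed by flow cytometry. Values are mean ± SEM, n=3, in triplicate.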

Solubility observation = format: physicochemical; settings: authors' own experience; unsuitable for iv injection
CCR3 [2] = target: T1, CCR3; settings: SB328437; cited from earlier work
[3] = system: CCR3 (AML14.3D10-CCR3 cells); format: cell-based
Summary of the method: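 AML14.3D10-CCR3 cells (an eosinophil-differentiated AML line stably expressing CCR3) were held 24, 48 or 72 h with vehicle or test compound at 1 μM. Medium was replaced daily with fresh complete medium containing compound. Cells were then challenged with CCL11 (12 nM). Each time point was compared with the 24 h point; mean ± SEM, n=3 experiments in triplicate.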

[4] = target: T2, CCR3 (human blood eosinophils) (Homo sapiens, UniProt P51677); assay: CCR3 surface expression in human blood eosinophils, prolonged exposure; format: cell-based
T2 sequence (P51677 1-355): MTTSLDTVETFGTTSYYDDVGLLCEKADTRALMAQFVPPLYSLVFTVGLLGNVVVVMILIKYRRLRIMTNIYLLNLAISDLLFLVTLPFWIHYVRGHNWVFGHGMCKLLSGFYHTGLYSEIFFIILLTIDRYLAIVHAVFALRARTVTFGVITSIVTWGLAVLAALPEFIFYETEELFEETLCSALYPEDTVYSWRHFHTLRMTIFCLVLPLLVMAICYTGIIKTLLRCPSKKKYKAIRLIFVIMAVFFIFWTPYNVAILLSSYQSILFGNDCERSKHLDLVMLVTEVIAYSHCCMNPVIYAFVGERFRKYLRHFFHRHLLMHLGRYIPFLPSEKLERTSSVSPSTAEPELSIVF
Summary of the method: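 Eosinophils came from blood of mild allergic asthmatic donors, separated on a Ficoll-Paque gradient and then negatively selected. Cells got vehicle or 1 μM inhibitor, with or without CCL11 (12 nM), for 24, 48 or 72 h, refreshed daily with medium plus inhibitor. After blocking with 10% heat-inactivated human AB serum, cells were stained with PE anti-CCR3 (clone 5E8) or isotype control and read by flow cytometry. Surface CCR3 is given as % of vehicle: mean ± SEM, n=3, triplicate.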

[5] = target: T2, CCR3 (human blood eosinophils); assay: Eotaxin-induced chemotaxis of blood eosinophils; format: cell-based; settings: CCL11 12 nM, CCL24 20 nM, CCL26 100 nM
Summary of the method: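 Eosinophils were taken from the blood of mild allergic asthmatic subjects, separated over a Ficoll-Paque Plus gradient, then purified by negative selection with an eosinophil isolation kit. The test peptide was given at 0.001–10 μM, with 4 h chemotaxis toward CCL11 (12 nM), CCL24 (20 nM) or CCL26 (100 nM). IC50 and IC90 were derived from the dose-response inhibition curves.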

[6] = target: T3, CCR3 (AML14.3D10-CCR3 cells) (Homo sapiens, UniProt P51677); assay: Eotaxin-induced chemotaxis of AML14.3D10-CCR3 cells; format: cell-based; settings: CCL11 12 nM, CCL24 20 nM, CCL26 100 nM
T3 sequence (P51677 1-355): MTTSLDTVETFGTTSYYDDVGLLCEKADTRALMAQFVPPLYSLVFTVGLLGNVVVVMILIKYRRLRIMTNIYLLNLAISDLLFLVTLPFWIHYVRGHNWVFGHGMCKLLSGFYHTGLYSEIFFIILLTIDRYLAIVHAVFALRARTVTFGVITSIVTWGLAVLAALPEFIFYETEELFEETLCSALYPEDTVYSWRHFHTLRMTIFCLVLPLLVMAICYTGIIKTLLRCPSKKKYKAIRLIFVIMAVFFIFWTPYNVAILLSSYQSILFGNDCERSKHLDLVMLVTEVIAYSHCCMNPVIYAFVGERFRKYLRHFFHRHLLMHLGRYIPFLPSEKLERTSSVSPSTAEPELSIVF
Summary of the method: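 Eosinophil-differentiated acute myeloid leukaemia line stably transfected to express CCR3. Cells exposed to the test peptide across 0.001–10 μM as a dose-response, then allowed to migrate for 4 h toward CCL11 (12 nM), CCL24 (20 nM) or CCL26 (100 nM). Read-out is inhibition of chemotaxis.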

CCR3 [7] = target: T1, CCR3; assay: 13C HSQC NMR binding to reductively methylated CCR3 positive membranes
Summary of the method: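 13C HSQC spectra recorded on membranes carrying 13C-reductively methylated CCR3 (lysine di-13CH3 label), compared with CCR3-null membranes. Spectra were taken with or without 1 μM CCL11, in the presence or absence of 2 μM test peptide. Binding was judged from spectral comparisons between conditions.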

Molecule: NC(=O)c1ccc(CNC(=O)NC[C@H]2CN(Cc3ccc(Cl)c(Cl)c3)CCO2)cc1 [GW766994]
- AHR (sputum eosinophils / AHR): significant inhibition of AHR
- sputum eosinophils (sputum eosinophils / AHR): trend towards inhibition of sputum eosinophils

Molecule: COC(=O)[C@H](Cc1ccc([N+](=O)[O-])cc1)NC(=O)c1cccc2ccccc12 [SB328437]
- OVA-induced accumulation of eosinophils in lungs (lung eosinophils): successfully suppress OVA-induced accumulation of eosinophils in the lungs
- CCR3 internalization (discussion) (CCR3 [1]; effect more pronounced with longer treatment times): partially or completely block CCR3 internalization
- solubility (Solubility observation): solubility issues
- activity at CCR3 in eosinophils (CCR3 [2]): specific inhibitor of CCR3 in eosinophils
- drop in chemotaxis inhibition level over 72h ([3]; AML14.3D10-CCR3, 1 μM, CCL11 12 nM, 72h): 13.7%
- CCL11/CCR3-mediated chemotaxis inhibition relative to R321 and UCB35625 ([3]; equimolar concentrations, 1 μM): less effective inhibitor of CCL11/CCR3-mediated chemotaxis
- CCR3 surface levels, prolonged exposure ([4]; 1 μM, up to 72h): failed to promote CCR3 cell surface accumulation; also recorded: no significant effect on receptor levels

Molecule: CCL11: high affinity agonist chemokine of CCR3
- induction of chemotaxis, blood eosinophils [5]: undergo CCR3-mediated chemotaxis
- CCR3 internalized from cell surface (CCR3 [1]; AML14.3D10-CCR3, CCL11 30 min, flow cytometry): More than 50%
- induction of chemotaxis, AML14.3D10-CCR3 [6]: undergo CCR3-mediated chemotaxis
- interference of CCL11 and R321 with each other's binding (CCR3 [7]; 1 μM CCL11 and 2 μM R321): neither CCL11 nor R321 interfere with each other’s binding to the receptor
- effect on CCR3 HSQC signals (CCR3 [7]; 1 μM CCL11 or 2 μM R321): specifically reduced the intensity of CCR3 signals
- CCR3 surface expression, 24h, CCL11 alone ([4]; CCL11 12 nM alone, 24h, % of vehicle): ~ 68%
- CCR3 surface expression, 72h, CCL11 alone ([4]; CCL11 12 nM alone, 72h, % of vehicle): ~ 18%

The remaining lines, values ahead:

- induction of chemotaxis, blood eosinophils [5]: undergo CCR3-mediated chemotaxis
- induction of chemotaxis, AML14.3D10-CCR3 [6]: undergo CCR3-mediated chemotaxis
Molecule: CCL26: high affinity agonist chemokine of CCR3

- induction of chemotaxis, blood eosinophils [5]: undergo CCR3-mediated chemotaxis
- induction of chemotaxis, AML14.3D10-CCR3 [6]: undergo CCR3-mediated chemotaxis
B1: CCL24: high affinity agonist chemokine of CCR3 (protein, UniProt O00175 27-119, looked up)
C-C motif chemokine 24: VVIPSPCCMFFVSKRIPENRVVSYQLSSRSTCLKAGVIFTTKKGQQFCGDPKQEWVQRYMKNLDAKQKKASPRARAVAVKGPVQRYPGNQTTC
